Results from different studies.
Protocols differ between the studies behind these lines.
Target: Homeodomain-interacting protein kinase 4 (HIPK4, Homo sapiens, UniProt Q8NE63)
Residues used in one study (Q8NE63 1-616): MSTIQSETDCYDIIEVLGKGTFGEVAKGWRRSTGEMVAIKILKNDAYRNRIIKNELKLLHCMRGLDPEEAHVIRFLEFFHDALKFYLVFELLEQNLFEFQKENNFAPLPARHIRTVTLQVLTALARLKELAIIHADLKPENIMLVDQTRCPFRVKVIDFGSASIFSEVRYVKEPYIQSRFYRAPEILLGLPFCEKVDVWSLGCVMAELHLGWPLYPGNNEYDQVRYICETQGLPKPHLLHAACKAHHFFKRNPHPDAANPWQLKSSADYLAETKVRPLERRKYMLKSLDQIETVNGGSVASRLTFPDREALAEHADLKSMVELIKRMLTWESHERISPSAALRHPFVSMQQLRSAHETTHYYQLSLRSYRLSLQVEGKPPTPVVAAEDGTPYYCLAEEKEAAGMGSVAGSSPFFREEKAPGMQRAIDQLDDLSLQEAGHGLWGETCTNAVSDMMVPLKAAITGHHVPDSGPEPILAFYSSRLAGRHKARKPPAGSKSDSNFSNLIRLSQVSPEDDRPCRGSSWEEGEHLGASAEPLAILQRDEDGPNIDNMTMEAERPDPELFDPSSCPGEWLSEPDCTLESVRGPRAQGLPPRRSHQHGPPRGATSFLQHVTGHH

`Cn1cncc1[C@](O)(COc1ccc(C#N)cc1-c1ccc(OC(F)(F)F)cc1)c1ccc(C#N)cc1` has a remaining binding of 86% (cell-free assay; competition with immobilised ligand; 1 µM).
For `Cn1cc(-c2cc(F)cc(N3CCn4c(cc5c4CCCC5)C3=O)c2CO)cc(Nc2ccc(N3CCN(C4COC4)CC3)cn2)c1=O`, the inhibition was 11% (enzyme activity; inhibitor; 0.1 µM).
`Cc1nn(C)cc1-c1nc2c(N3CCN(Cc4ccc(Cl)cc4)CC3)c(Cl)cnc2[nH]1` gave a remaining binding of 85% (binding; competition with immobilised ligand; 1 µM).
For `O=c1[nH]c2ccccc2n1C1CCN(Cc2ccc(-c3[nH]c4cc5ncnc5cc4nc3-c3ccccc3)cc2)CC1`, the remaining signal was 99.3% (cell-free assay; 0.5 µM).
`Cn1cc(-c2cccc(N3CCc4c(sc5c4CC(C)(C)C5)C3=O)c2CO)cc(Nc2ccncn2)c1=O` gave an inhibition of 11% (enzyme activity; inhibitor; 1 µM).
`COc1ncccc1-c1cnn2ccc(N3CCN(C(=O)OC(C)C)CC3)nc12` has a remaining binding of 99% (binding; competition with immobilised ligand; 1 µM).
For `CC(C)(C)c1cc(C=C(C#N)C#N)cc(Br)c1O`, the remaining activity was 103% (enzyme activity; inhibitor; 0.5 µM).
With `Nc1ncc(-c2nc(N3CCOCC3)nc(N3CCOCC3)n2)c(C(F)F)n1` the remaining binding was 100% (binding; competition with immobilised ligand; 10 µM).
